What was measured:
HCT-116 = assay: Growth inhibition of human HCT116 cells after 72 hrs by CellTiter-Glo assay; assay type: functional; conditions: HCT-116, 72 h
Mus musculus = assay: Toxicity in nu/nu mouse xenografted with human MV4-11 cells assessed as body weight loss at 15 to 40 mg/kg, iv qd administered for 21 days measuring during compound dosing; assay type: organism-based; conditions: in vivo, 504 h
How it was run: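 Female nu/nu mice carried established MV4-11 xenografts. Once tumors reached 200 mm3, mice were grouped and given compound or vehicle by intravenous injection once daily at 15, 30 or 40 mg/kg/d for 21 days. A Cytarabine arm received 50 mg/kg/d iv. Body weight was tracked during dosing and expressed relative to initial weight set as 100%.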

MV4-11 [1] = assay: Induction of apoptosis in human MV4-11 cells assessed as early apoptotic cells at 0.2 uM after 24 hrs by annexin V-FITC/propidium iodide staining-based flow cytometric method (reference value: 3.54%); assay type: functional
[2] = Intrinsic clearance in mouse liver microsomes by LC-MS/MS analysis; assay type: ADME, microsome; conditions: read-out: CLH
[3] = molecular target: T1, Receptor-type tyrosine-protein kinase FLT3 (Homo sapiens, UniProt P36888); assay: Inhibition of human FLT3 using EAIYAAPFAKKK as substrate preincubated for 20 mins followed by [gamma-33P]-ATP addition measure after 120 mins by filter binding method
T1 sequence (P36888 whole entry): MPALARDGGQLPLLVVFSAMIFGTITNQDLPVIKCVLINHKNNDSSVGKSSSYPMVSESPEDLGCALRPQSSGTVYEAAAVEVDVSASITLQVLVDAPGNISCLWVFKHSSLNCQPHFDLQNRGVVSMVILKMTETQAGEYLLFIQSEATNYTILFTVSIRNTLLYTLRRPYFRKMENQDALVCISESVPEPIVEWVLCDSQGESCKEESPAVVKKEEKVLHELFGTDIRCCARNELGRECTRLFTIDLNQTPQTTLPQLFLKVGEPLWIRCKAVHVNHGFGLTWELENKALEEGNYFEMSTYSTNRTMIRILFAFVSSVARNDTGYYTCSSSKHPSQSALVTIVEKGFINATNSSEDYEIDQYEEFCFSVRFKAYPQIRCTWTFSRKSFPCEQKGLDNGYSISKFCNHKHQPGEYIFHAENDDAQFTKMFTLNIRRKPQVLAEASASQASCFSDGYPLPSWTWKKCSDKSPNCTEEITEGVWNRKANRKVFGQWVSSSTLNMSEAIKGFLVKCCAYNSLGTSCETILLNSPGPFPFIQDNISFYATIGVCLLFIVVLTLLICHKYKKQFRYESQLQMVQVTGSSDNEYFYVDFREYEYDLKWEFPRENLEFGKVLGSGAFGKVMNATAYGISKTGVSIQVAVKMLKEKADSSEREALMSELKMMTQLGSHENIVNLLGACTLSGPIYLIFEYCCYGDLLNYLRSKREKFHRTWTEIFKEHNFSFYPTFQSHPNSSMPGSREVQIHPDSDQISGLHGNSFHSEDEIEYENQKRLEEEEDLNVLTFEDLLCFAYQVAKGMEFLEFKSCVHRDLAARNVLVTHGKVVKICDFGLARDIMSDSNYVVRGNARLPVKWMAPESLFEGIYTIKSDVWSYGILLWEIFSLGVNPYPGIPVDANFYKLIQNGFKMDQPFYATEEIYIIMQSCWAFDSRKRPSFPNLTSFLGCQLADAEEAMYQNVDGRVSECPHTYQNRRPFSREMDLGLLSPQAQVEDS
How it was run: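 Compound preincubated with kinase 20 min at room temperature. Filter-binding read-out, curve-fitted IC50; mean ± SD of three independent experiments.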

CDK6/cyclin D1 = CDK6/cyclin D1 (Homo sapiens, UniProt Q00534); assay: Inhibition of human CDK6/Cyclin D1 using RB protein as substrate preincubated for 20 mins followed by [gamma-33P]-ATP addition measure after 120 mins by filter binding method; assay type: protein-complex assay
Sequence of CDK6/cyclin D1 (P24385 whole entry): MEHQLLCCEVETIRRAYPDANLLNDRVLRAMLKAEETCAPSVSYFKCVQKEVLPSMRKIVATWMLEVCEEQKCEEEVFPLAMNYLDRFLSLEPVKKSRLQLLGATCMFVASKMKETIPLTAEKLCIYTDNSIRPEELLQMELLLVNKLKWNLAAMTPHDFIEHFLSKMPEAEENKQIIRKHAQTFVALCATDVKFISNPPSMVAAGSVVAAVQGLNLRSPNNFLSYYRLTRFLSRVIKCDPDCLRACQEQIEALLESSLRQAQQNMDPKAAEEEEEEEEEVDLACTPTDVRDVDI
Sequence of CDK6/cyclin D1 (Q00534 whole entry): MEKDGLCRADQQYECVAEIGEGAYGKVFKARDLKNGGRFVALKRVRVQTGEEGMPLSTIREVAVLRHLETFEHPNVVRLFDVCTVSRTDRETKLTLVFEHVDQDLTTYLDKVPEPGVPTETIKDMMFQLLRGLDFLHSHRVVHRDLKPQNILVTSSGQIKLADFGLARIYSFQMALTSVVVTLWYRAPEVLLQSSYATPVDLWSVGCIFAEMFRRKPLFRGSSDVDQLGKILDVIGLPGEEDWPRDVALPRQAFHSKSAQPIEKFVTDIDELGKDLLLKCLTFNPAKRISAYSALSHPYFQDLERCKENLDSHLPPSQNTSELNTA
How it was run: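 Compound preincubated with kinase 20 min at room temperature. Reaction started with 10 μM [γ-33P]ATP and run 120 min at 25°C. Filter-binding read-out, curve-fitted IC50; mean ± SD of three independent experiments.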

MV4-11 [4] = assay: Growth inhibition of human MV4-11 cells after 72 hrs by CellTiter-Glo assay; assay type: functional, cell-based; conditions: MV4-11, 72 h
How it was run: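 MV4-11 cells grown in IMDM with 10% FBS, 2% L-glutamine and 1% pen/strep at 37 °C, 5% CO2. Seeded at 10000 cells/well and exposed to compound at various concentrations for 72 h. Viability read by CellTiter-Glo luminescence.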

MV4-11 [5] = assay: Induction of apoptosis in human MV4-11 cells at 2 uM after 24 hrs by annexin V-FITC/propidium iodide staining-based flow cytometric method; assay type: functional, cell-based
[6] = Toxicity in ICR mouse administered via gavage measured for 12 days; conditions: in vivo, po
[7] = Intrinsic clearance in human liver microsomes by LC-MS/MS analysis; assay type: ADME, microsome; conditions: read-out: CLH
MV4-11 [8] = assay: Induction of apoptosis in human MV4-11 cells assessed as late apoptotic cells at 2 uM after 24 hrs by annexin V-FITC/propidium iodide staining-based flow cytometric method (reference value: 2.54%); assay type: functional
MV4-11 [9] = assay: Antitumor activity against human MV4-11 cells xenografted in nu/nu mouse assessed as tumor regression at 40 mg/kg, iv qd measured on day 21 relative to vehicle-treated control; assay type: functional
How it was run: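 Female nu/nu mice bearing MV4-11 xenografts; dosing began once tumors reached 200 mm3. Given iv once daily for 21 days, with a vehicle-only group. Body weight and tumor size tracked relative to initial values, set as 100%. Tumors weighed at the end of the 22-day treatment period.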

CN1CCN(Cc2ccc(NC(=O)c3n[nH]cc3Nc3ncnc4[nH]ccc34)cc2)CC1
GI50 (HCT-116): 90 nM
Activity (Mus musculus): Non-Toxic
Activity (MV4-11 [1]): 15.02%
CLint scaled [2]: 139 mL/min/kg
IC50 [3]: 0.27 to 0.28 nM
IC50 (CDK6/cyclin D1): 1.96 nM
IC50 (MV4-11 [4]): 8 nM
Activity (MV4-11 [5]): Dose-dependent effect
LD50 at 288 h [6]: 186 mg/kg
CLint scaled [7]: 13.3 mL/min/kg
Activity (MV4-11 [8]): 24.17%
Activity (MV4-11 [9]): 81.33%

From ChEMBL document CHEMBL4052828, “Discovery of 4-((7H-Pyrrolo[2,3-d]pyrimidin-4-yl)amino)-N-(4-((4-methylpiperazin-1-yl)methyl)phenyl)-1H-pyrazole-3-carboxamide (FN-1501), an FLT3- and CDK-Kinase Inhibitor with Potentially High Efficiency against Acute Myelocytic Leukemia” (J Med Chem, 2018)
